Data reported in the EternaBench riboswitch data.

Test system: MS2 coat protein
Test: apparent Kd, MS2 coat protein; higher = weaker binding; RNA-MaP array; FMN 200 µM where present
In short: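 Two titrations, one without ligand and one with constant ligand, were run with SNAP-549-labelled MS2 coat protein from 0.7 or 1.5 nM, doubling to 3 µM. The targets were designs transcribed by stalled E. coli RNA polymerase on Illumina sequencing-chip clusters, in 100 mM Tris-HCl pH 7.5, 80 mM KCl, 4 mM MgCl2, BSA, DTT, yeast tRNA and Tween-20. The apparent Kd is the median of filtered per-cluster binding-curve fits, with green signal normalised to red-channel RNA signal and control-cluster median Fmax.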

[1] = designed as: OFF switch for flavin mononucleotide, no ligand
[2] = ligand present: flavin mononucleotide, designed as: OFF switch for flavin mononucleotide
[3] = designed as: ON switch for flavin mononucleotide, no ligand
[4] = ligand present: flavin mononucleotide, designed as: ON switch for flavin mononucleotide

Row | Sequence | apparent Kd [1] [nM] | apparent Kd [2] [nM] | apparent Kd [3] [nM] | apparent Kd [4] [nM]
1 | ACAAAUGGAGGAUAUACAUGAGGAUCACCCAUGUAUAUCCUACAUAUGUGAUCUUUAUGUAGAAGGCCAUUUGA | 12.2 | 11.5 | – | –
2 | AUAUCGUUAUCAGGAUAUGGACAGGCCUGUCCGUAUUGAGACAGUAACAUGAGGAUCACCCAUGUCCAGAAGGGAUCGAUGUAU | 54.2 | 48.6 | – | –
3 | UGUUGUUGAUAGGAUAUACAGGUAGGAGUAGGAGUAGAAGGAUCUACAUGAGGAUCACCCAUGUAGGAGUGAGA | 16.1 | 17.7 | – | –
4 | AGAUGACGAUGUCAUCUUCGUCGGACAUGAGGAUCACCCAUGUAGGAUAUGCUACUCAAAGAGUAGCAGAAGGACAUGUGUCUU | 24.6 | 92.1 | – | –
5 | CAGACCGGCGUAGGAUAUGUCGACAUGAGGAUCACCCAUGUAAACCUUGUCUGGUCCGGUGUGUGACAGAAGGAUGUCGGCCAU | 14.6 | 27.9 | – | –
6 | AUAAUUUUAUAUAUCUUUUUUAUCAGAAGGCAUAACAUGAGGAUCACCCAUGUAUAUUAUAGUUAUGAGGAUAUGAUUUAGUUA | 10.2 | 11.4 | – | –
7 | CAGUACUGAGGAUAUACAUGAGGAUCACCCAUGUGUUCCAGCUUGGAAACUAGCAAAAGUAGAAGGCAGUACUG | 14.8 | 158 | – | –
8 | AGCAUGUGAGGAUAUGCGGACUCCAGUAAAUCUGAAGUCCAGUAGAAGGCACAUGAGGAUCACCCAUGUGAUAA | 92.9 | 112 | – | –
9 | GAAGCACGCAUUAACAUGAGGAUCACCCAUGUCAAAAGACGUGAGGAUAUGGAUCUGAAGAAGAUCCAGAAGGCACCGUGCUAA | – | – | 8.41 | 5.3
10 | GGAUUGUGAGGAUAUUAGUUGUACGUCAAUAGACGUAUAAGUGAGAAGGCACAUGAGGAUCACCCAUGUUCCUG | 22.7 | 80.7 | – | –
11 | AACGCGUCAGGAUAUGCCAUAAAUUACCUAAUACGACCAUAGCAGAAGGGACAUGAGGAUCACCCAUGUAAAUA | 36.2 | 28.8 | – | –
12 | GAGUGAUUAGGAUAUACAUGAGGAUCACCCAUGUGCUUCAGCUAGGAGACUAGCAUUGGUAGAAGGAAUUACUC | 16.3 | 57.1 | – | –
13 | UGCUGACGAGGAUAUACAUGAGGAUCACCCAUGUUGGUUCAGCGACUUCGGUCGCAAUGUAGAAGGCGUCAGCU | 410 | 277 | – | –
14 | GAGACUACCGAGAAGGGCAUAUUAAGACUCUUCGUACUACGCCUAGACAUGAGGAUCACCCAUGUGCAGGAUAUCGAGCGGCUC | 6.38 | 6.05 | – | –
15 | GGGCCCGGUGUGAGGAUAUCGGGUUUGAAAGGGCCCGAGAAGGCACAUGAGGAUCACCCAUGUAAGCCGGGCCC | 15.4 | 14.4 | – | –
16 | GAAUAAUUGAUCCAAUUUUACAACAUGAGGAUCACCCAUGUGCAGGAUAUCGUGAAAGUUAAAUACGAGAAGGGCAAGAACUGU | 220 | 344 | – | –
17 | GCUACUACAUGAGGAUCACCCAUGUAUCCGUAGCGGGCCGCACAGGAUAUCAACCUCGGAAGAGGUGAGAAGGGUGAUACUCAU | – | – | 23.2 | 38.1
18 | GAGAGAGGGUGAGGAUAUUUAGUGAUAAUGAUAAAAGAAGGCACAGACAUGAGGAUCACCCAUGUGGGAAUAAUCCAGAGAGAG | – | – | 305 | 288
19 | GGUACUCAAAGAGUACCAAUACGAACAUGAGGAUCACCCAUGUAGGAUAUGCUACUCAAAGAGUAGCAGAAGGACGUGUACCUU | 24.7 | 54 | – | –
20 | GGGUCGUCAGGAUAUACAUGAGGAUCACCCAUGUGACCACACUUACCUAUCGCUCGCUGUAGAAGGGAUGAUGA | 30.3 | 27.1 | – | –
21 | GGCCGAAUGGUCUAGGUGCACUUACAUGAGGAUCACCCAUGUCAGGAUAUCUUACGGGUCUCGUAAGAGAAGGGACAUCGCUAU | 52.2 | 215 | – | –
22 | AAAAGACAUGAGGAUCACCCAUGUCAAGACGUAGGAGGAUAUGUCGUGAAAAAAGACUUGACAGAAGGCCUGUGUC | – | – | 18.7 | 15.4
23 | AAUGCACAUGAGGAUCACCCAUGUAAGACAAAGACAGGAUAUGGGCCGCAUGGCUCUGGCCCAGAAGGGUCAGUCG | – | – | 25 | 18.6
24 | AUCAGCUCGUCAGGAUAUACGUCACUGCGUCAGCAGUGUGGUAAGAUCACAUGAGGAUCACCCAUGUAGAAGGGACGCGCUGAU | 13.3 | 226 | – | –

Row | Sequence | apparent Kd [1] [nM] | apparent Kd [2] [nM] | apparent Kd [3] [nM] | apparent Kd [4] [nM]
25 | UUUUUGUCAGGAUAUGAUUAGAUCUACUUUUGUAGAUCUAAUCAGAAGGGACAUGAGGAUCACCCAUGUAGUUU | 37.2 | 152 | – | –
26 | AGUAGAUCAGGAUAUACGUGAAAGGUCAAAGUGUCCCUUCUACAUGAGGAUCACCCAUGUAGAAGGGAUCUACA | 12.8 | 12.5 | – | –
27 | GCGAUAUUGUAAGGAUAUACUCUGUGAUGAAGAGUAGAAGGUACUUACAUGAGGAUCACCCAUGUUUAACGAGAUACUAAUCGC | – | – | 16.6 | 13.1
28 | GUGUACAGAGGAUAUGCUGGAAUCUAGCGAAGCUAGGUUCCACAUGAGGAUCACCCAUGUAGAAGGCUGUACAC | 23.3 | 14.2 | – | –
29 | GCUUUUAAGGGAGGAUAUUGUUACAUGAGGAUCACCCAUGUGGCGGGAUGAUAUCUUAACAGGAACGAGAAGGCCCAAACGCGA | 35.7 | 65.4 | – | –
30 | UGCGUACAAGCGGACAUGAGGAUCACCCAUGUAUUGUUAUGCGAGGAUAUCGGGAAGCAGGAUUCCGAGAAGGUGCGGUGAGCC | – | – | 19.2 | 17.7
31 | GCUGUCGCAUGAGGAUAUGGACUGCUUUGCAGUCCAGAAGGCAUGUCAAUAGACAUGAGGAUCACCCAUGUAGUUAAGACAGCA | – | – | 704 | 42.4
32 | UCCUGAUCGAGAGGUAGGAGUGGUAGAAGGCGACCGGUGCCAGAUGACAUGAGGAUCACCCAUGUCGAGGAUAUACCACUGAAU | 7.04 | 12.1 | – | –
33 | ACAAAUGGAGGAUAUACAUGAGGAUCACCCAUGUUUAUCCUACAUGUGUGAUAAUAAUGUAGAAGGCCAUUUGA | 19.7 | 13.2 | – | –
34 | ACUGCCCGAGAGAAGGGAACAUGAGGAUCACCCAUGUUACCUCACCUGGUGACGGAACUCCAAGUUCAGGAUAUCUCGAACGGU | 5.23 | 6.51 | – | –
35 | ACGCCCUGAGGAUAUCUUAUCCCGCACAUGAGGAUCACCCAUGUUCUCCUCCGGGCUCCGAGAGAAGGCAGGCCCA | 30.7 | 41.2 | – | –
36 | CUCAUGUGAGGAUAUGUGAUCAACCUUCUGUAUAGAUGAUUACAGAAGGCACAUGAGGAUCACCCAUGUAGAUC | 106 | 125 | – | –
37 | UUAAAUCAUGUAGGAUAUGCGUGGAGAAACUAUGCAGAAGGACAUGAGGAUCACCCAUGUGCUUCCGUCUGCGUACAGAUGGUA | 26.3 | 156 | – | –
38 | AUCAUCUUGUCAGGAUAUGCGUGUCAACGAAAGUAGACAAUCUUGAUAACAUGAGGAUCACCCAUGUAGAAGGGACGAGAUGAU | 21 | 21.9 | – | –
39 | AACAGCUCGUCAGGAUAUAUUUUCCUUUUAUGUAUUUAUGUACAUGAGGAUCACCCAUGUUGUUUGUAGAAGGGACGAGCUGAA | 27.5 | 35.7 | – | –
40 | GAAAACAGAGGAUAUACAAAAUUGACACGAAAGGUGCAAAAACAUGAGGAUCACCCAUGUAGAAGGCUGAAGAA | 24.8 | 22 | – | –
41 | AUAGAGAUAGCGAUAUGAUCGAGAGAUCAUGUCGCUAAGAUUAGAAGGACAUGAGGAUCACCCAUGUAGGAUAUGGGAGUAGAA | – | – | 127 | 49.8
42 | GGUGGCGUGAUAACGCUAGAUAUAACAUGAGGAUCACCCAUGUAGGAUAUCCUGCCGAGAGGGCGGGAGAAGGACAACCAAUGG | 41.9 | 41.8 | – | –
43 | CGCAUGCGUAGAAUUAGCUGCUGACAGGAUAUGACAUGAGGAUCACCCAUGUGAUUUAAGAAGAGUCAGAAGGGUCACGAUGCG | 7.8 | 13.5 | – | –
44 | UAUAUAAUAUUUCACAUGAGGAUCACCCAUGUACAUGGGAUAGAGGAUAUACAAAUAUUAGUGGUGUAGAAGGUUAAUAUAUAU | 158 | 101 | – | –
45 | AGAUCACAUGAGGAUCACCCAUGUGAGGAUAUGAUACUAUGUACUUCGGUACAUAGUAUCAGAAGGCAUGUGAA | 43.5 | 41.1 | – | –
46 | GGUGCUGUGUAGAAGGCAGAUCUGAUUCAGAUCUGAGGAUAUACAUGAGGAUCACCCAUGUUAAGCACCAGCACGAGAGUGCAA | 5.8 | 8.54 | – | –
47 | GGGCUUUGGGAGAAGGUACAUUAAAUUAGUUUAACAUGAGGAUCACCCAUGUAAGGAUAUCCCAUCUUGUAUUAUUAUACAGCC | 11 | 13.3 | – | –
48 | UGUCGGAGCAGAGGAUAUUACAUGAGGAUCACCCAUGUAUGAACCAAUAGCUGGAAUCAGCAAUGUAAGAAGGCUGCUCCGACA | 17.5 | 167 | – | –
